# Laboratory results taken from ChEMBL document CHEMBL1212766, “Dose escalation study of the safety, tolerability, and pharmacokinetics of nemonoxacin (TG-873870), a novel potent broad-spectrum nonfluorinated quinolone, in healthy volunteers” (Antimicrob Agents Chemother, 2010).
# Tests used:
# [1] = test system: Homo sapiens; assay: Toxicity in healthy human assessed as occurrence of pruritus at 50 […], po; assay type: organism-based; set-up: route oral; details: in vivo
# [2] = test system: Homo sapiens; assay: Toxicity in healthy human assessed as occurrence of abdominal pain at 125 […], po; assay type: organism-based, Abdomen; set-up: route oral; details: in vivo
# Method in brief: (§1)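 Double-blind, placebo-controlled single ascending oral dose; two placebo and six active subjects per cohort. Adverse events were recorded throughout the dosing period and at follow-up, with confinement to 96 h after dosing. Results are reported as number and percentage of subjects with the event (n/N × 100).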
# [3] = test system: Homo sapiens; assay: Toxicity in healthy human assessed as occurrence of contact dermatitis at 250 […], po; assay type: organism-based; set-up: route oral; details: in vivo
# Method in brief: (§2)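 Randomized, double-blind, placebo-controlled single ascending oral doses in healthy volunteers (cohorts of 6 active, 2 placebo; 25–1,500 mg). After a 10-h fast, dose given with 240 ml water; fasting continued 4 h. Subjects were confined to 96 h postdose. AEs were recorded throughout dosing and at follow-up, reported as number and percentage of subjects with events per treatment.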
# [4] = test system: Homo sapiens; assay: Toxicity in healthy human assessed as occurrence of pruritus at 250 […], po; assay type: organism-based; set-up: route oral; details: in vivo
# [5] = Terminal phase elimination half-life in healthy human at 500 […], po administered single dose; assay type: ADME, organism-based; set-up: route oral; details: in vivo
# Method in brief: (§3)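 After one fasted oral dose (six healthy subjects per cohort), plasma was sampled from 0.5 to 96 h and assayed by LC-MS/MS (LLOQ 5 ng/ml). λz came from least-squares regression on at least the last three log-concentration points, and t1/2 = 0.693/λz. Values are means (SD).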
# [6] = test system: Homo sapiens; assay: AUC (0 to infinity) in healthy human at 250 […], po administered as single dose; assay type: ADME, organism-based, Plasma; set-up: time infinity, route oral; details: in vivo
# [7] = Tmax in healthy human at 500 mg, po administered as single dose; details: in vivo
# [8] = test system: Homo sapiens; assay: Toxicity in healthy human assessed as occurrence of erythema at 25 […], po; assay type: organism-based; set-up: route oral; details: in vivo
# [9] = test system: Homo sapiens; assay: Toxicity in healthy human assessed as occurrence of oral hypoesthesia at 25 […], po; assay type: organism-based; set-up: route oral; details: in vivo
# [10] = test system: Streptococcus pneumoniae; assay: Ratio of fCmax to MIC90 for Streptococcus pneumoniae; assay type: functional
# Method in brief: (§4)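 Fasted healthy adults got a single oral 500 mg dose with 240 ml water. Plasma was sampled predose to 96 h and assayed by LC-MS/MS (5–5,000 ng/ml). Cmax was read from individual profiles, and AUC0-∞ came from linear trapezoid plus extrapolation. Free fraction was measured by ultrafiltration (30,000 MWCO) of 0.5 and 6 h plasma. Free exposure was divided by the isolate MIC90.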
# [11] = Renal clearance in healthy human at 50 […], po administered as single dose; assay type: ADME, organism-based, Kidney; set-up: route oral; details: in vivo, read-out: CL_renal (converted)
# Method in brief: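 Renal clearance (CL_r) came from noncompartmental analysis of plasma drawn through 96 h and urine collected over fixed intervals to 96 h. Subjects were fasted healthy volunteers, six per dose cohort, given one oral dose with 240 ml water. Plasma and urine were assayed by LC-MS/MS after solid-phase extraction, with urine LLOQ 200 ng/ml. Values are means (SD).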
# [12] = test system: Homo sapiens; assay: Toxicity in healthy human assessed as occurrence of nausea at 500 […], po; assay type: organism-based; set-up: route oral; details: in vivo
# [13] = Tmax in healthy human at 1500 […], po administered as single dose; assay type: ADME, organism-based; set-up: route oral; details: in vivo
# Method in brief: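 Tmax was read by visual inspection of individual plasma concentration–time profiles. Plasma was sampled at 0.5-h steps early on and then out to 96 h, and assayed by LC-MS/MS. Subjects were fasted healthy volunteers, six per cohort, given one oral dose with 240 ml water. Values are means (SD).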
# [14] = test system: Homo sapiens; assay: Toxicity in healthy human assessed as occurrence of oral hypoesthesia at 125 […], po; assay type: organism-based; set-up: route oral; details: in vivo
# [15] = Cmax in healthy human at 25 mg, po administered as single dose; details: in vivo
# [16] = Terminal phase elimination half-life in healthy human at 125 […], po administered single dose; assay type: ADME, organism-based; set-up: route oral; details: in vivo; method in brief: as §3
# [17] = Terminal phase elimination half-life in healthy human at 1000 mg, po administered single dose; details: in vivo
# [18] = Tmax in healthy human at 250 mg, po administered as single dose; details: in vivo
# [19] = Terminal phase elimination half-life in healthy human at 250 […], po administered single dose; assay type: ADME, organism-based; set-up: route oral; details: in vivo; method in brief: as §3
# [20] = test system: Streptococcus pneumoniae; assay: Ratio of fCmax to MIC90 for penicillin-resistant Streptococcus pneumoniae; assay type: functional; method in brief: as §4
# [21] = test system: Homo sapiens; assay: Toxicity in healthy human assessed as occurrence of ear pain at 1500 […], po; assay type: organism-based; set-up: route oral; details: in vivo
# [22] = test system: Homo sapiens; assay: Toxicity in healthy human assessed as occurrence of pruritus at 125 […], po; assay type: organism-based; set-up: route oral; details: in vivo
# [23] = test system: Homo sapiens; assay: Toxicity in healthy human assessed as occurrence of erythema at 1000 […], po; assay type: organism-based; set-up: route oral; details: in vivo
# [24] = test system: Homo sapiens; assay: Toxicity in healthy human assessed as occurrence of headache at 250 […], po; assay type: organism-based; set-up: route oral; details: in vivo
# [25] = Cmax in healthy human at 500 mg, po administered as single dose; details: in vivo
# [26] = test system: Homo sapiens; assay: Toxicity in healthy human assessed as occurrence of oral hypoesthesia at 1500 […], po; assay type: organism-based; set-up: route oral; details: in vivo
# [27] = test system: Homo sapiens; assay: Clearance in healthy human at 25 […], po administered as single dose; assay type: ADME, organism-based; set-up: route oral; details: in vivo
# Method in brief: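 Randomized, double-blind, placebo-controlled single ascending oral dose in fasted healthy subjects (six on drug per cohort, with 240 ml water). Plasma sampled predose through 96 h and assayed by validated LC-MS/MS over 5–5,000 ng/ml. Oral clearance (CL_o) came from noncompartmental analysis, with AUC_0-∞ from linear trapezoids plus C_last/λz. Values are means (SD).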
# [28] = test system: Homo sapiens; assay: AUC (0 to infinity) in healthy human at 50 mg/kg, po administered as single dose; assay type: ADME, organism-based, Plasma; set-up: time infinity, route oral; details: in vivo
# [29] = test system: Streptococcus pneumoniae; assay: Ratio of fAUC to MIC90 for Streptococcus pneumoniae; assay type: functional; method in brief: as §4
# [30] = test system: Streptococcus pneumoniae; assay: Antimicrobial activity against ciprofloxacin-resistant Streptococcus pneumoniae; assay type: functional
# [31] = test system: Homo sapiens; assay: Toxicity in healthy human assessed as occurrence of nausea at 250 […], po; assay type: organism-based; set-up: route oral; details: in vivo
# [32] = test system: Homo sapiens; assay: Toxicity in healthy human assessed as occurrence of contact dermatitis at 125 […], po; assay type: organism-based; set-up: route oral; details: in vivo; method in brief: as §2
# [33] = test system: Streptococcus pneumoniae; assay: Antimicrobial activity against Streptococcus pneumoniae; assay type: functional
# [34] = Cmax in healthy human at 125 mg, po administered as single dose; details: in vivo
# [35] = test system: Homo sapiens; assay: Toxicity in healthy human assessed as occurrence of ear pain at 1000 […], po; assay type: organism-based; set-up: route oral; details: in vivo
# [36] = test system: Homo sapiens; assay: Clearance in healthy human at 1000 mg, po administered as single dose; details: in vivo
# [37] = test system: Homo sapiens; assay: Toxicity in healthy human assessed as occurrence of headache at 500 […], po; assay type: organism-based; set-up: route oral; details: in vivo
# [38] = test system: Homo sapiens; assay: Toxicity in healthy human assessed as occurrence of abdominal pain at 50 […], po; assay type: organism-based, Abdomen; set-up: route oral; details: in vivo; method in brief: as §1
# [39] = test system: Homo sapiens; assay: Toxicity in healthy human assessed as occurrence of ear pain at 50 […], po; assay type: organism-based; set-up: route oral; details: in vivo
# [40] = test system: Homo sapiens; assay: AUC (0 to infinity) in healthy human at 500 […], po administered as single dose; assay type: ADME, organism-based, Plasma; set-up: time infinity, route oral; details: in vivo
compound,measurement,setting,value
COc1c(N2C[C@@H](C)C[C@H](N)C2)ccc2c(=O)c(C(=O)O)cn(C3CC3)c12 [NEMONOXACIN],Activity,[1],17%
same,Activity,[2],0%
same,Activity,[3],0%
same,Activity,[4],0%
same,half-life,[5],14.8 h
same,AUC,[6],15450 ng·h/mL
same,Tmax,[7],2 h
same,Activity,[8],0%
same,Activity,[9],0%
same,Ratio,[10],191
same,CL renal,[11],2 mL/min/kg
same,Activity,[12],0%
same,Tmax,[13],2.67 h
same,Activity,[14],0%
same,Cmax,[15],150 ng/mL
same,half-life,[16],11.1 h
same,half-life,[17],16.4 h
same,Tmax,[18],0.92 h
same,half-life,[19],10.9 h
same,Ratio,[20],95
same,Activity,[21],0%
same,Activity,[22],0%
same,Activity,[23],17%
same,Activity,[24],0%
same,Cmax,[25],3410 ng/mL
same,Activity,[26],0%
same,CL,[27],5 mL/min/kg
same,AUC,[28],2990 ng·h/mL
same,Ratio,[29],1812
same,MIC90,[30],0.12 µg/mL
same,Activity,[31],0%
same,Activity,[32],33%
same,MIC90,[33],0.015 µg/mL
same,Cmax,[34],1220 ng/mL
same,Activity,[35],0%
same,CL,[36],3.67 mL/min/kg
same,Activity,[37],0%
same,Activity,[38],0%
same,Activity,[39],0%
same,AUC,[40],32360 ng·h/mL
